Test results as given in ChEMBL document CHEMBL1629640, “Antimicrobial activities of jadomycin B and structurally related analogues” (2009).
In brackets after ≈: the same amount, converted by molar mass.

Tests used:
[1] = system: Staphylococcus aureus; test: Antimicrobial activity against Staphylococcus aureus C622 by broth microdilution method; type: functional
Summary of the method: (§1)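 Preliminary MIC screen by twofold serial broth microdilution in Mueller-Hinton broth, 0.5% DMSO final, with a DMSO-only control. Overnight mid-log cultures were diluted 100-fold, grown 4 h, then diluted 10−6 and added to wells. Plates were incubated overnight and growth read visually. Inhibition was defined as growth ≤ half of control. Three replicates per strain.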

[2] = system: Staphylococcus aureus; test: Antimicrobial activity against methicillin-resistant Staphylococcus aureus C623 by broth microdilution method; type: functional; summary of the method: as §1
[3] = system: Staphylococcus aureus; test: Antimicrobial activity against Staphylococcus aureus 305 by broth microdilution method; type: functional; summary of the method: as §1
[4] = system: Staphylococcus aureus; test: Antimicrobial activity against Staphylococcus aureus Becker CP8 by broth microdilution method; type: functional; summary of the method: as §1
[5] = system: Staphylococcus epidermidis; test: Antimicrobial activity against Staphylococcus epidermidis C960 by broth microdilution method; type: functional
Summary of the method: (§2)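 Preliminary screen by broth microdilution. Jadomycins dissolved in 100% DMSO and diluted to a 2.56 mg ml−1 working stock in 5% DMSO. First well held 0.5% DMSO final, followed by twofold serial dilutions in broth. A DMSO-only control was included. Strains were grown in Mueller-Hinton broth to mid-log, diluted 100-fold, incubated 4 h, then diluted 10−6. Plates were incubated overnight and growth was read visually. MIC defined as growth ≤ half of control. Three replicates.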

[6] = system: Staphylococcus epidermidis; test: Antimicrobial activity against Staphylococcus epidermidis isolate C621 by broth microdilution method; type: functional; summary of the method: as §2
[7] = system: Pseudomonas aeruginosa; test: Antimicrobial activity against Pseudomonas aeruginosa H187 by broth microdilution method; type: functional; summary of the method: as §2
[8] = system: Pseudomonas aeruginosa; test: Antimicrobial activity against Pseudomonas aeruginosa H188 by broth microdilution method; type: functional; summary of the method: as §2
[9] = system: Enterococcus faecalis; test: Antimicrobial activity against Enterococcus faecalis C625 by broth microdilution method; type: functional; summary of the method: as §2
[10] = system: Bacillus subtilis; test: Antimicrobial activity against Bacillus subtilis C971 by broth microdilution method; type: functional; summary of the method: as §2
[11] = system: Staphylococcus aureus; test: Antimicrobial activity against Staphylococcus aureus ATCC 55804 by broth microdilution method
[12] = system: Staphylococcus aureus; test: Antimicrobial activity against methicillin-resistant Staphylococcus aureus C623 by CLSI method; type: functional
Summary of the method: (§3)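 MIC by CLSI broth microdilution in cation-adjusted Mueller-Hinton broth at 5 × 10^5 CFU ml−1 final (5 × 10^4 CFU/well).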

[13] = system: Staphylococcus aureus; test: Antimicrobial activity against Staphylococcus aureus 305 by CLSI method; type: functional; summary of the method: as §3
[14] = system: Staphylococcus epidermidis; test: Antimicrobial activity against Staphylococcus epidermidis C960 by CLSI method; type: functional

Row | SMILES | MIC [1] [µg/mL] | MIC [2] [µg/mL] | MIC [3] [µg/mL] | MIC [4] [µg/mL] | MIC [5] [µg/mL] | MIC [6] [µg/mL] | MIC [7] [µg/mL] | MIC [8] [µg/mL] | MIC [9] [µg/mL] | MIC [10] [µg/mL] | MIC [11] [µg/mL] | MIC [12] [µg/mL] | MIC [13] [µg/mL] | MIC [14] [µg/mL]
1 | CC[C@H]1OC(=O)[C@H](C)[C@@H](O[C@H]2C[C@@](C)(OC)[C@@H](O)[C@H](C)O2)[C@H](C)[C@@H](O[C@@H]2O[C@H](C)C[C@H](N(C)C)[C@H]2O)[C@](C)(O)C[C@@H](C)C(=O)[C@H](C)[C@@H](O)[C@]1(C)O [ERYTHROMYCIN] | < 1 | > 128 | < 0.25 | < 0.25 | < 0.125 | < 0.125 | > 2 | > 2 | 1 (≈ 1.36 µM) | < 0.125 | < 0.25 |  |  | 
2 | Cc1cc(O)c2c(c1)[C@@H]1OC(=O)[C@H](Cc3ccccc3)N1C1=C2C(=O)c2cccc(O[C@H]3C[C@@H](O)[C@@H](O)[C@H](C)O3)c2C1=O [JADOMYCIN F] | 1 (≈ 1.71 µM) | 1 (≈ 1.71 µM) | 4 (≈ 6.85 µM) | 8 (≈ 13.7 µM) | < 1 | 2 (≈ 3.43 µM) | > 128 | > 128 | > 128 | 16 (≈ 27.4 µM) | 16 (≈ 27.4 µM) | 8 (≈ 13.7 µM) | 4 (≈ 6.85 µM) | 0.5 (≈ 0.857 µM)
3 | Cc1cc(O)c2c(c1)[C@@H]1OC(=O)[C@@H]([C@H](C)O)N1C1=C2C(=O)c2cccc(O[C@H]3C[C@@H](O)[C@@H](O)[C@H](C)O3)c2C1=O [JADOMYCIN DT] | 16 (≈ 29.8 µM) | 16 (≈ 29.8 µM) | 32 (≈ 59.5 µM) | 32 (≈ 59.5 µM) | 2 (≈ 3.72 µM) | 8 (≈ 14.9 µM) | > 128 | > 128 | > 128 | 64 (≈ 119 µM) | 64 (≈ 119 µM) | 32 (≈ 59.5 µM) | 32 (≈ 59.5 µM) | 4 (≈ 7.44 µM)
4 | CSCC[C@@H]1C(=O)O[C@H]2c3cc(C)cc(O)c3C3=C(C(=O)c4c(O[C@H]5C[C@@H](O)[C@@H](O)[C@H](C)O5)cccc4C3=O)N12 [JADOMYCIN DM] | 2 (≈ 3.52 µM) | 4 (≈ 7.05 µM) | 32 (≈ 56.4 µM) | 16 (≈ 28.2 µM) | < 1 | 2 (≈ 3.52 µM) | > 128 | > 128 | > 128 | 16 (≈ 28.2 µM) | 64 (≈ 113 µM) | 16 (≈ 28.2 µM) | 32 (≈ 56.4 µM) | 2 (≈ 3.52 µM)
5 | Cc1cc(O)c2c(c1)[C@@H]1OC(=O)[C@H](Cc3ccc(O)cc3)N1C1=C2C(=O)c2cccc(O[C@H]3C[C@@H](O)[C@@H](O)[C@H](C)O3)c2C1=O [JADOMYCIN Y] | 8 (≈ 13.3 µM) | 8 (≈ 13.3 µM) | 4 (≈ 6.67 µM) | 4 (≈ 6.67 µM) | < 1 | 2 (≈ 3.34 µM) | > 128 | > 128 | > 128 | 8 (≈ 13.3 µM) | 16 (≈ 26.7 µM) |  |  | 
6 | Cc1cc(O)c2c(c1)[C@@H]1OC(=O)[C@H](CO)N1C1=C2C(=O)c2cccc(O[C@H]3C[C@@H](O)[C@@H](O)[C@H](C)O3)c2C1=O [JADOMYCIN S] |  |  | 8 (≈ 15.3 µM) | 8 (≈ 15.3 µM) | 1 (≈ 1.91 µM) | 4 (≈ 7.64 µM) | > 128 | > 128 | > 128 | 16 (≈ 30.6 µM) | 32 (≈ 61.1 µM) | 32 (≈ 61.1 µM) | 32 (≈ 61.1 µM) | 0.5 (≈ 0.955 µM)
7 | Cc1cc(O)c2c(c1)[C@@H]1NC(=O)C[C@@H](C(=O)O)N1C1=C2C(=O)c2cccc(O[C@H]3C[C@@H](O)[C@@H](O)[C@H](C)O3)c2C1=O [JADOMYCIN N] | 32 (≈ 58.1 µM) | 16 (≈ 29.1 µM) | 8 (≈ 14.5 µM) | 16 (≈ 29.1 µM) | < 1 | 8 (≈ 14.5 µM) | > 128 | > 128 | > 128 | 32 (≈ 58.1 µM) | 32 (≈ 58.1 µM) | 128 (≈ 233 µM) | > 128 | 16 (≈ 29.1 µM)
8 | Cc1cc(O)c2c(c1)[C@@H]1OC(=O)CN1C1=C2C(=O)c2cccc(O[C@H]3C[C@@H](O)[C@@H](O)[C@H](C)O3)c2C1=O [JADOMYCIN G] | 64 (≈ 130 µM) | 32 (≈ 64.8 µM) | 64 (≈ 130 µM) | 32 (≈ 64.8 µM) | 2 (≈ 4.05 µM) | 8 (≈ 16.2 µM) | > 128 | > 128 | > 128 | 64 (≈ 130 µM) | 64 (≈ 130 µM) | > 128 | > 128 | 32 (≈ 64.8 µM)
9 | Cc1cc(O)c2c(c1)[C@@H]1OC(=O)[C@H](CC(C)C)N1C1=C2C(=O)c2cccc(O[C@H]3C[C@@H](O)[C@@H](O)[C@H](C)O3)c2C1=O [JADOMYCIN L] | < 1 | < 1 | 8 (≈ 14.6 µM) | 8 (≈ 14.6 µM) | < 1 | 4 (≈ 7.28 µM) | > 128 | > 128 | > 128 | 16 (≈ 29.1 µM) | 16 (≈ 29.1 µM) | 8 (≈ 14.6 µM) | 8 (≈ 14.6 µM) | 0.5 (≈ 0.91 µM)
10 | Cc1cc(O)c2c(c1)[C@@H]1OC(=O)[C@@H](CO)N1C1=C2C(=O)c2cccc(O[C@H]3C[C@@H](O)[C@@H](O)[C@H](C)O3)c2C1=O [JADOMYCIN DS] | 8 (≈ 15.3 µM) | 8 (≈ 15.3 µM) | 4 (≈ 7.64 µM) | 8 (≈ 15.3 µM) | 1 (≈ 1.91 µM) | 4 (≈ 7.64 µM) | > 128 | > 128 | > 128 | 16 (≈ 30.6 µM) | 16 (≈ 30.6 µM) | 16 (≈ 30.6 µM) | 32 (≈ 61.1 µM) | 2 (≈ 3.82 µM)
11 | Cc1cc(O)c2c(c1)[C@@H]1OC(=O)[C@H]([C@H](C)O)N1C1=C2C(=O)c2cccc(O[C@H]3C[C@@H](O)[C@@H](O)[C@H](C)O3)c2C1=O [JADOMYCIN T] | 8 (≈ 14.9 µM) | 8 (≈ 14.9 µM) | 4 (≈ 7.44 µM) | 4 (≈ 7.44 µM) | < 1 | 2 (≈ 3.72 µM) | > 128 | > 128 | > 128 | 8 (≈ 14.9 µM) | 16 (≈ 29.8 µM) | 32 (≈ 59.5 µM) | 64 (≈ 119 µM) | 1 (≈ 1.86 µM)
12 | CC[C@H](C)[C@H]1C(=O)O[C@H]2c3cc(C)cc(O)c3C3=C(C(=O)c4c(O[C@H]5C[C@@H](O)[C@@H](O)[C@H](C)O5)cccc4C3=O)N12 [JADOMYCIN B] | 2 (≈ 3.64 µM) | < 1 | < 1 | 2 (≈ 3.64 µM) | < 1 | < 1 | > 128 | > 128 | 32 (≈ 58.2 µM) | 4 (≈ 7.28 µM) | 4 (≈ 7.28 µM) | 8 (≈ 14.6 µM) | 4 (≈ 7.28 µM) | 0.5 (≈ 0.91 µM)
